The target in experiment [1] is T1, Tyrosine-protein phosphatase non-receptor type 1 (Homo sapiens, UniProt P18031).
T1 sequence (P18031 whole entry): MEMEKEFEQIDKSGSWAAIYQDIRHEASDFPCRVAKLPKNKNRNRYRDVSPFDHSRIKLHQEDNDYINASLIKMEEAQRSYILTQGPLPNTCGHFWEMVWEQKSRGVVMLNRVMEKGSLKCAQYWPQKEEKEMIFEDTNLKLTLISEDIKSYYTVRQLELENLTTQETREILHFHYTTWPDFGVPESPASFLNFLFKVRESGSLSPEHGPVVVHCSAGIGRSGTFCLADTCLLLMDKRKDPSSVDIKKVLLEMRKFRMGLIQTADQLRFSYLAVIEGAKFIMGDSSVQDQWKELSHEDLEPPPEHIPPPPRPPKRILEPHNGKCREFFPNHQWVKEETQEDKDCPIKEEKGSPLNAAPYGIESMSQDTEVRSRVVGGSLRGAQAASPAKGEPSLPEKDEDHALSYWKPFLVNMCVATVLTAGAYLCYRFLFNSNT
Put plainly: Inhibition of human Protein-tyrosine phosphatase 1B (PTP1B) using fluorescein diphosphate (FDP). Summed up:
(§1)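 Recombinant human PTP1B enzyme, fluorescein diphosphate (FDP) as substrate. Enzyme activity was followed by fluorescence measurement. IC50 values were obtained by direct regression curve analysis.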

Experiment [2] concerns the target T1, Tyrosine-protein phosphatase non-receptor type 1. Put plainly: In vitro inhibitory activity against recombinant human protein-tyrosine phosphatase 1B (PTP1B) using fluorescein diphosphate (FDP) as a substrate. The essentials: as §1

On to `O=C(O)COc1ccc(CC2=C(c3ccccc3)c3ccccc3C(=O)C2=O)cc1`, for which, in experiment [1], the IC50 – broadly, the concentration needed to halve the response being measured – amounted to 1540 nM.
In turn, `CCOC(=O)CCC1=C(c2ccccc2)c2ccccc2C(=O)C1=O` displayed an IC50 in experiment [1] of 430 nM.
For the molecule `COc1ccc2c(c1)C(=O)C(=O)C=C2c1ccccc1`, the IC50 in experiment [2] (read-out: IC50) came to 2040 nM.
The same measure, in the same setting: the figure for `CCOC(=O)COc1ccc(C2=CC(=O)C(=O)c3ccccc32)cc1` is 1070 nM.
Still for that read-out and setting: the figure for `CC(C)(C)c1cc(C2=CC(=O)C(=O)c3ccccc32)cc(C(C)(C)C)c1O` is 5730 nM; for `CC(C)C1=CC(=O)C(=O)c2ccccc21` it is 10100 nM.
The same measure, in the same setting: the figure for `NC1=CC(=O)C(=O)c2ccccc21` [4-AMINO-[1,2]NAPHTHOQUINONE] is 24600 nM.
Consider `CC(C)(C)OC(=O)COc1ccc(CC2=C(c3ccccc3)c3ccccc3C(=O)C2=O)cc1`, for which, in experiment [1], inhibition was half-maximal at 1480 nM (IC50).
With `CCCCCCC1=CC(=O)C(=O)c2ccccc21`, the IC50 in experiment [2] (read-out: IC50) was found to be 3300 nM.
In the case of `CN(C1=CC(=O)C(=O)c2ccccc21)c1ccccc1`, in experiment [2] (read-out: IC50), the IC50 stood at 34900 nM.
`COC(=O)C(Cc1ccccc1)Oc1ccc2c(c1)C(=O)C(=O)C=C2c1ccccc1` (stereo unspecified): the IC50 in experiment [2] (read-out: IC50) is 2540 nM.
On to `O=C1C=Cc2ccccc2C1=O` [1,2-NAPHTHOQUINONE], for which the IC50 in experiment [1] stood at 24600 nM.
Consider `O=C1C=C(c2ccccc2[N+](=O)[O-])c2ccccc2C1=O`, for which, in experiment [2] (read-out: IC50), the 50% inhibitory concentration (IC50) was determined as 1170 nM.
Same read-out and setting: as for `O=C(Nc1cccc2c1C(=O)C(=O)C=C2c1ccccc1)OCc1ccccc1`, the figure is 1340 nM; as for `O=C1C=C(c2cccc3ccccc23)c2ccccc2C1=O`, 2150 nM.
Still for that read-out and setting: the figure for `O=C(Nc1ccc2c(c1)C(=O)C(=O)C=C2c1ccccc1)OCc1ccccc1` is 2250 nM.
Still for that read-out and setting: the figure for `O=C1C=C(c2cc(Cl)ccc2Cl)c2ccccc2C1=O` is 5050 nM; for `O=C1C=C(c2c[nH]c3ccc(C(=O)O)cc23)c2ccccc2C1=O` it is 3000 nM.
With `O=C1C=C(N2CCCC2)c2ccccc2C1=O`, in experiment [2], the IC50 entry is reported as “Not Active”.
Turning to `CCOC(=O)CCC1=C(n2ccc3ccccc32)c2ccccc2C(=O)C1=O`, in experiment [1], 270 nM corresponded to half-maximal inhibition (IC50).
For the molecule `O=C1C=C(OCCCO)c2ccccc2C1=O`, in experiment [2] (read-out: IC50), the IC50 came to 36500 nM.
Same read-out and setting: as for `O=C1C=C(S(=O)(=O)O)c2ccccc2C1=O`, the figure is 5290 nM.
`CCN(CC)C(=O)CCC1=C(c2ccccc2)c2ccccc2C(=O)C1=O`: 610 nM corresponded to half-maximal inhibition in experiment [1] (IC50).
With `COC(=O)CCC1=C(n2ccc3ccccc32)c2ccc(CCC(=O)OC)cc2C(=O)C1=O`, half-maximal inhibition in experiment [1] (IC50) required 940 nM.
With `CCOC(=O)Nc1cccc2c1C(=O)C(=O)C=C2c1ccccc1`, the half-maximal inhibitory concentration (IC50) in experiment [2] (read-out: IC50) was 650 nM.
For `O=C1C=C(c2ccc(-c3ccccc3)cc2)c2ccccc2C1=O`, the IC50 in experiment [2] (read-out: IC50) turned out to be 5400 nM.
On the same count and under the same terms, the figure for `O=C1C=C(c2cc(F)ccc2F)c2ccccc2C1=O` is 500 nM.
With `COC(=O)CCc1ccc2c(c1)C(n1ccc3ccccc31)=CC(=O)C2=O`, the IC50 in experiment [1] was 920 nM.
With `O=C1C=C(c2c[nH]c3cc(C(=O)O)ccc23)c2ccccc2C1=O`, in experiment [2] (read-out: IC50), the IC50 amounted to 4560 nM.
In the case of `CCCCCOC1=C(c2ccccc2)c2ccccc2C(=O)C1=O`, in experiment [2] (read-out: IC50), the IC50 is 2690 nM.
As for `COC1=CC(=O)C(=O)c2ccccc21`, the IC50 in experiment [2] (read-out: IC50) turned out to be 29100 nM.
Molecule `O=C(O)COc1ccc(CC2=C(n3ccc4ccccc43)c3ccccc3C(=O)C2=O)cc1` yielded an IC50 in experiment [1] of 1010 nM.
Regarding `O=C1C=C(c2ccc(O)cc2)c2ccccc2C1=O`, the IC50 in experiment [2] (read-out: IC50) worked out at 440 nM.
Turning to `COc1ccc(C2=CC(=O)C(=O)c3ccccc32)cc1`, in experiment [2] (read-out: IC50), the IC50 is 5240 nM.
Same read-out and setting: the figure for `CCOC(=O)COc1ccccc1C1=CC(=O)C(=O)c2ccccc21` is 2150 nM.
In the case of `COC(=O)CCC1=C(c2ccccc2)c2cc(CCC(=O)OC)ccc2C(=O)C1=O`, inhibition in experiment [1] was half-maximal at 680 nM (IC50).
In the case of `O=C1C=C(C2CCCC2)c2ccccc2C1=O`, the IC50 in experiment [2] (read-out: IC50) was 4200 nM.
`O=C1C=C(Cc2ccccc2)c2ccccc2C1=O`: the IC50 in experiment [2] (read-out: IC50) stood at 1420 nM.
On the same count and under the same terms, as for `O=C1C=C(n2ccc3ccccc32)c2ccc(OC(Cc3ccccc3)C(=O)O)cc2C1=O` (stereo unspecified), the figure is 2070 nM; as for `O=C1C=C(c2ccccc2O)c2ccccc2C1=O`, 1600 nM.
On to `CCCCCOc1ccc2c(c1)C(=O)C(=O)C=C2c1ccccc1`, for which, in experiment [2] (read-out: IC50), the IC50 turned out to be 920 nM.

These data come from ChEMBL document CHEMBL1135185, “Synthesis and PTP1B inhibition of 1,2-naphthoquinone derivatives as potent anti-diabetic agents” (Bioorg Med Chem Lett, 2002).
